Data set [1] has as its system Human immunodeficiency virus 1. Briefly: Antiviral activity against HIV1 RES056 expressing reverse transcriptase K103N/Y181C double mutant infected in human MT4 cells assessed as reduction in virus-induced cytopathic effect after 5 days by MTT assay. Type of data set: functional, organism-based. The note with it: Human immunodeficiency virus 1, RES056, MT4, 120 h. The method, boiled down:
(§1)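 MT-4 cells resuspended at 6 × 10⁵ cells/mL, then infected with 100–300 CCID₅₀ of HIV-1 IIIB or RES056 or left mock-infected. Compound, in serial five-fold dilutions in triplicate wells, was added at the start. Viability was read by MTT after 5 days. EC₅₀ is 50% protection from viral cytopathicity, CC₅₀ is 50% viability loss in mock-infected cells, and SI is CC₅₀/EC₅₀.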
(Protection from cytopathic effect is a common read-out in antiviral testing.)

Data set [2] can be described thus: Selectivity index, ratio of CC50 for mock-infected human MT4 cells to EC50 for HIV1 3B infected in human MT4 cells. The data set is classed as toxicity, cell-based. The following applies: mock-infected and infected with HIV1 3B, read-out: Selectivity Index. The gist of the method: as §1
Data set [3] in a line: Selectivity index, ratio of CC50 for mock-infected human MT4 cells to EC50 for HIV1 RES056 expressing reverse transcriptase K103N/Y181C double mutant. The data set is classed as toxicity, cell-based. The following applies: read-out: Selectivity Index. The method, boiled down:
as §1

The test system of data set [4] is Human immunodeficiency virus 1. The experiment in a line: Antiviral activity against HIV1 3B infected in human MT4 cells assessed as reduction in virus-induced cytopathic effect after 5 days by MTT assay. The data set is classed as functional, organism-based. The note with it: Human immunodeficiency virus 1, 3B, MT4, 120 h. The gist of the method:
(§2)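 Exponentially growing MT-4 cells were pelleted and resuspended at 6 × 10⁵ cells/mL, then infected with virus stock at 100–300 CCID₅₀. Compounds were added at infection as serial five-fold dilutions in triplicate wells, with untreated infected and mock-infected controls. Viability was read spectrophotometrically by MTT five days post-infection. EC₅₀ is the concentration giving 50% protection from viral cytopathic effect.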

For data set [5], the target named is Human immunodeficiency virus type 1 reverse transcriptase (Human immunodeficiency virus 1, UniProt Q72547). Briefly: Inhibition of HIV1 reverse transcriptase assessed as reduction in biotin-labeled dUTP incorporation into DNA using poly(A) x oligo(dT)15 as template/primer after 1 hr by ELISA. The method, boiled down: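 Wild-type HIV-1 RT was assayed with a plate-bound homopolymer poly[A]·oligo[dT]₁₅ template/primer and biotin-dUTP, following the Roche RT kit protocol. Incorporated biotin-dUTP, a measure of RT activity, was quantified by ELISA. Percentage inhibition was calculated by formula, and IC₅₀ is the concentration inhibiting biotin-dUTP incorporation by 50%.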
On the technique in general: In an ELISA, binding on a coated surface is turned into a signal by an enzyme label.

For data set [6], the system named is Human immunodeficiency virus 2. The experiment in a line: Antiviral activity against HIV2 strain ROD infected in human MT4 cells assessed as reduction in virus-induced cytopathic effect at subtoxic concentration. The data set is classed as functional, organism-based. The note with it: ISOLATE ROD. The method, boiled down: as §2

Where a name gives a salt, the structure may show the parent alone. Active and inactive are the calls of the source. The rule behind the calls is not given here.

Broadly, the EC50 is the concentration giving half of the maximal effect. One may read the IC50 as the concentration needed to halve the response being measured. With `Cc1cc(C#N)cc(C)c1Oc1nc(Nc2ccc([N+](=O)[O-])cc2)cn2ccnc12`, the EC50 is over 29 µM in data set [1] and 2.3 µM in data set [4]. Moreover, the selectivity ratio in data set [2] was 13; in data set [3], under 1. Further, the IC50 in data set [5] is 14 µM. Besides, the inhibition result in data set [6] was “inactive”.

In the case of `Cc1cccc(C)c1Oc1nc(Nc2ccc(CC#N)cc2)cn2ccnc12`, the EC50 in data set [1] and in data set [4] was over 156 µM each time. For the same compound, the selectivity ratio in data set [2] and in data set [3] was under 1 each time. For the same compound, the IC50 in data set [5] was found to be 5.7 µM. The inhibition entry in data set [6] is “inactive”.

`Cc1ccnc2c1NC(=O)c1cccnc1N2C1CC1` [NEVIRAPINE]: the EC50 in data set [1] is at least 7.6 µM.

As to `Cc1cc(Br)cc(C)c1Oc1nc(Nc2ccc([N+](=O)[O-])cc2)cn2ccnc12`, the EC50 is over 28 µM in data set [1] and 4 µM in data set [4]. In addition, the results for the selectivity ratio in data set [2] and in data set [3] were 7 and under 1, respectively. The 50% inhibitory concentration (IC50) in data set [5] amounted to 4.1 µM. Moreover, in data set [6], the inhibition result was “inactive”.

Take `Cc1cc(C#N)cc(C)c1Oc1nc(Nc2ccc(C#N)cc2)nc2[nH]ccc12`: the EC50 in data set [4] was determined as 0.0009 µM.

Regarding `Cc1cc(C#N)cc(C)c1Oc1nc(Nc2ccc(C#N)cc2)nc(N)c1Br` [ETRAVIRINE], the results for the EC50 in data set [1] and in data set [4] were 0.02 µM and 0.004 µM, respectively.

On to `O=[N+]([O-])c1ccc(Nc2cn3ccnc3c(Oc3c(F)cc(F)cc3F)n2)cc1`, for which the concentration giving a half-maximal response (EC50) in data set [1] and in data set [4] was over 28 µM each time. Further, the selectivity ratio in data set [2] and in data set [3] was under 1 each time. In addition, in data set [5], the IC50 was found to be 11 µM. Besides, the inhibition entry in data set [6] was “inactive”.

For the compound `CC(C)Nc1cccnc1N1CCN(C(=O)c2cc3cc(NS(C)(=O)=O)ccc3[nH]2)CC1` [DELAVIRDINE MESYLATE], the EC50 in data set [1] was over 36 µM. Besides, the selectivity ratio in data set [2] is over 67; in data set [3] it was 1.

Consider `Cc1cccc(C)c1Oc1nc(Nc2ccc(Cl)cc2)cn2ccnc12`, for which the EC50 in data set [1] and in data set [4] was over 57 µM in each case. Besides, the selectivity ratio in data set [2] and in data set [3] was under 1 throughout. Also, the IC50 in data set [5] is 15 µM. Besides, the inhibition result in data set [6] is “inactive”.

`Cc1cc(C#N)cc(C)c1Oc1nc(Nc2ccc(Cl)cc2)cn2ccnc12`: the selectivity ratio in data set [2] was under 1. The EC50 in data set [4] is over 13 µM. The IC50 in data set [5] amounted to 5.5 µM. Moreover, the inhibition entry in data set [6] was “inactive”.

As to `Cc1cc(C#N)cc(C)c1Oc1nc(Nc2ccc(C#N)cc2)cn2ccnc12`, the concentration for a half-maximal effect (EC50) in data set [1] is over 73 µM; in data set [4], 0.32 µM. The selectivity ratio was at least 224 in data set [2] and 1 in data set [3]. For the same compound, the IC50 in data set [5] is 0.26 µM. Further, the inhibition entry in data set [6] is “inactive”.

With `Cc1cccc(C)c1Oc1nc(Nc2ccc(C#N)cc2)cn2ccnc12`, the EC50 in data set [1] was over 32 µM; in data set [4], 6.5 µM. Moreover, the selectivity ratio in data set [2] was 5; in data set [3], under 1. Besides, the IC50 in data set [5] was determined as 0.82 µM. Also, the inhibition entry in data set [6] is “inactive”.

Consider `Cc1cc(C)c(Oc2nc(Nc3ccc([N+](=O)[O-])cc3)cn3ccnc23)c(C)c1`, for which the EC50 is over 34 µM in data set [1] and 1.3 µM in data set [4]. Moreover, the figures for the selectivity ratio in data set [2] and in data set [3] were 25 and under 1, respectively. Moreover, the IC50 in data set [5] was determined as 4.7 µM. The inhibition result in data set [6] was “inactive”.

Consider `Cc1cc(Cl)cc(C)c1Oc1nc(Nc2ccc(C#N)cc2)cn2ccnc12`, for which the EC50 in data set [1] was over 34 µM; in data set [4] it was 0.87 µM. The selectivity ratio in data set [2] is 39; in data set [3] it was under 1. Moreover, the IC50 in data set [5] turned out to be 1.1 µM. Also, the inhibition entry in data set [6] is “inactive”.

`Nc1ccn([C@@H]2CS[C@H](CO)O2)c(=O)n1` [LAMIVUDINE]: the selectivity ratio in data set [2] was over 39.

On to `Cc1cccc(C)c1Oc1nc(Nc2ccc([N+](=O)[O-])cc2)cn2ccnc12`, for which the selectivity ratio in data set [2] was under 1. Further, the EC50 in data set [4] was over 5.3 µM. In data set [5], the half-inhibitory concentration (IC50) is 334 µM. The inhibition entry in data set [6] was “inactive”.

On to `O=c1[nH]cnc2c1ncn2[C@H]1CC[C@@H](CO)O1` [DIDANOSINE], for which the selectivity ratio in data set [2] is over 9.

Turning to `Cc1cc(C)c(Oc2nc(Nc3ccc(CC#N)cc3)cn3ccnc23)c(C)c1`, the EC50 in data set [1] was over 117 µM; in data set [4] it was 9.2 µM. Besides, the selectivity ratio in data set [2] was 13; in data set [3] it was under 1. Further, the IC50 in data set [5] was 0.36 µM. Also, the inhibition entry in data set [6] is “inactive”.

`Cc1cc(C)c(Oc2nc(Nc3ccc(Cl)cc3)cn3ccnc23)c(C)c1`: the EC50 in data set [1] and in data set [4] was over 12 µM in each case. The selectivity ratio in data set [2] and in data set [3] was under 1 throughout. In addition, the IC50 in data set [5] amounted to 5.9 µM. Moreover, the inhibition entry in data set [6] is “inactive”.

As for `Cc1cc(C)c(Oc2nc(Nc3ccc(C#N)cc3)cn3ccnc23)c(C)c1`, the EC50 in data set [1] is over 33 µM; in data set [4] it was 0.26 µM. Besides, the selectivity ratio was 126 in data set [2] and under 1 in data set [3]. Moreover, in data set [5], the half-inhibitory concentration (IC50) is 0.4 µM. For the same compound, the inhibition entry in data set [6] is “inactive”.

For `Cc1cc(Cl)cc(C)c1Oc1nc(Nc2ccc([N+](=O)[O-])cc2)cn2ccnc12`, the EC50 was over 33 µM in data set [1] and 4.6 µM in data set [4]. Moreover, the selectivity ratio was 7 in data set [2] and under 1 in data set [3]. Moreover, the IC50 in data set [5] was determined as 1.3 µM. For the same compound, in data set [6], the inhibition result is “inactive”.

For the compound `Cc1cn([C@H]2C[C@H](N=[N+]=[N-])[C@@H](CO)O2)c(=O)[nH]c1=O` [ZIDOVUDINE], in data set [1], the EC50 came out at 0.01 µM. Besides, the selectivity ratio in data set [2] is over 13100; in data set [3], over 9150.

For `N#Cc1ccc(Nc2cn3ccnc3c(Oc3c(F)cc(F)cc3F)n2)cc1`, the figures for the EC50 in data set [1] and in data set [4] were over 38 µM and 7.2 µM, respectively. In addition, the selectivity ratio in data set [2] was 5; in data set [3], under 1. The IC50 in data set [5] worked out at 0.47 µM. Also, in data set [6], the inhibition entry was “inactive”.

With `Cc1cc(C#N)cc(C)c1Oc1nc(Nc2ccc(CC#N)cc2)cn2ccnc12`, the values for the EC50 in data set [1] and in data set [4] were over 282 µM and 19 µM, respectively. Moreover, the selectivity ratio in data set [2] was 15; in data set [3] it was under 1. Also, in data set [5], the IC50 was determined as 0.17 µM. The inhibition entry in data set [6] was “inactive”.

For the compound `Cc1cc(Br)cc(C)c1Oc1nc(Nc2ccc(C#N)cc2)cn2ccnc12`, the EC50 was over 28 µM in data set [1] and 0.98 µM in data set [4]. The selectivity ratio in data set [2] was 28; in data set [3], under 1. For the same compound, in data set [5], the IC50 was 0.41 µM. Moreover, the inhibition result in data set [6] is “inactive”.

Values taken from ChEMBL document CHEMBL3414545, “Fused heterocycles bearing bridgehead nitrogen as potent HIV-1 NNRTIs. Part 4: design, synthesis and biological evaluation of novel imidazo[1,2-a]pyrazines” (Eur J Med Chem, 2015).
